Measured values taken from publication PMC8341738 (RSC Chemical Biology, 2021).

Legend:
[1] = molecular target: T1, Fra1 (Homo sapiens, UniProt P15407); experiment: Isothermal titration calorimetry, Fra1W titrated into Fra1; format: binding
T1 sequence (P15407 129-162): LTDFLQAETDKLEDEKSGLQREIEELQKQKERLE

[2] = Circular dichroism spectra, peptides in isolation; format: physicochemical; conditions: CD, 150 μM total peptide, 10 mM potassium phosphate, 100 mM potassium fluoride, pH 7.0
[3] = molecular target: T1, Fra1; experiment: Circular dichroism spectra, 1:1 mixture with Fra1; format: binding; conditions: 1:1 with Fra1, 150 μM total peptide, pH 7.0
Summary of the method: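 Fra1 and test peptide mixed 1:1 at 75 μM each (150 μM total) in 10 mM potassium phosphate, 100 mM KF, pH 7.0. Far-UV CD in a 1 mm cell, 300–190 nm, 1 nm steps, 0.5 s per point, three scans averaged. Spectra taken at 20 °C, at 5 °C, and at 20 °C after thermal denaturation to check refolding. Reported as mean residue ellipticity; 222/208 ratio used to judge oligomerisation.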

[4] = system: cJun; experiment: Circular dichroism spectra, mixture with cJun; format: binding; conditions: CD at 20 °C, mixed with cJun, 150 μM total peptide, pH 7.0
[5] = system: cJun; experiment: CD thermal denaturation, mixture with cJun; format: binding; conditions: cJun–Fra1W; CD at 222 nm, 150 μM total peptide, pH 7
Summary of the method: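 Equimolar peptide pair at 150 μM total in 10 mM potassium phosphate, 100 mM KF, pH 7. Ellipticity at 222 nm recorded from 0 to 90 °C in 1 °C steps with a 30 s pause at each step, signal averaged over 4 s. Reversible curves (≥95%) were least-squares fitted to a two-state model (modified Gibbs–Helmholtz) to give Tm.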

[6] = system: Fra1–cJun; experiment: CD dimer exchange experiments; format: binding; conditions: CD at 20 °C, 150 μM total, equimolar, pH 7.0
Summary of the method: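 Dimer exchange by CD: equimolar peptide mixtures at 150 μM total peptide in 10 mM potassium phosphate, 100 mM potassium fluoride, pH 7.0. Equilibrated spectra recorded at 20 °C in a 1 mm cell, 300–190 nm in 1 nm steps, 0.5 s per wavelength, three scans averaged. Data expressed as mean residue ellipticity and superimposed across mixing orders.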

[7] = Size-exclusion chromatography, single peptides; format: physicochemical; conditions: Superdex Peptide 10/300 GL; 20 μM total peptide; 10 mM potassium phosphate, 100 mM potassium fluoride, pH 7.0; 0.5 mL min^−1; room temperature; monomeric
[8] = molecular target: T1, Fra1; experiment: Size-exclusion chromatography, mixture with Fra1; format: binding; conditions: Fra1–Fra1W mixture, 20 μM total peptide, pH 7.0; dimeric
Summary of the method: (§1)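 Peptide mixture at 20 μM total peptide in 10 mM potassium phosphate, 100 mM KF, pH 7.0, run at room temperature on a peptide gel-filtration column at 0.5 mL min⁻¹. Elution times compared against previously characterised monomeric and heterodimeric coiled-coil reference peptides.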

[9] = system: cJun; experiment: Size-exclusion chromatography, mixture with cJun; format: binding; conditions: cJun–Fra1W mixture, 20 μM total peptide, pH 7.0; monomeric
Summary of the method: as §1

[10] = molecular target: T1, Fra1; experiment: Protein-fragment complementation assay; format: cell-based; conditions: competition selection in liquid M9 medium, ten rounds, E. coli

Substance: Ac-KAAALKQKAYALKQQIAALKKQVAALKQKIAALK-NH2 [Fra1W]
- Kd [1]: 0.917 µM
- N (stoichiometric measure of binding) ([1]; ITC, 20 °C, pH 7.0): 1.06
- helical content [2]: 60%
- CD signal vs averaged homomeric signals ([3]; CD at 20 °C): an increase from the averaged homomeric signals of Fra1 and Fra1W
- 222/208 nm ratio ([3]; CD): 1.06
- α-helical content of Fra1–Fra1W complex ([3]; CD): 75%
- α-helical content relative to Fra1 in isolation ([3]; CD): more than three times that of the target Fra1 in isolation
- CD signal vs averaged homomeric signals [4]: superimposed with the averaged homomeric signals
- thermal denaturation profile vs average of component peptides [5]: no difference from the average of the component peptides
- dimer exchange on addition of Fra1W to Fra1–cJun [6]: an increase in signal was observed
- dimer exchange on addition of Fra1 to cJun–Fra1W [6]: the CD signal increased from the average of the component samples
- dimer exchange on addition of cJun to Fra1–Fra1W [6]: no exchange of binding partner had occurred
- SEC elution time (oligomeric state) [7]: approximately 20 min
- SEC elution time (oligomeric state) [8]: approximately 19 min
- SEC elution time (oligomeric state) [9]: approximately 20 min
- PCA selection outcome [10]: one clean DNA sequence in the pool after ten rounds of competition selection passaging
